ChEMBL document CHEMBL1147446, “Antagonists of human CCR5 receptor containing 4-(pyrazolyl)piperidine side chains. Part 3: SAR studies on the benzylpyrazole segment” (Bioorg Med Chem Lett, 2004)

Columns and labels:
HeLa [1] = assay: Antiviral activities in a cell culture HIV-1 infectivity inhibition assay using HeLa cells plus 50% normal human serum; format: functional
[2] = molecular target: C-C chemokine receptor type 5 (Homo sapiens, UniProt P51681); assay: Inhibitory concentration for displacement of [125I]-MIP-1 alpha from recombinant human CC chemokine receptor 5 (CCR5) expressed in CHO cell; format: cell-based
How it was run: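 Competitive binding to CCR5 on CHO cell membranes, read as displacement of [125I]-labeled MIP-1α. IC50 values are means of triplicate determinations. Standard errors were normally <15% within an assay. Assay-to-assay variation was within ±2-fold, judged from a standard compound.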

Canis familiaris [3] = assay: […] AUCN in dog (dosed as a mixture of five compounds at 0.5 mpk each via iv only); format: ADME, organism-based, Canis lupus familiaris; settings: in vivo
HeLa [4] = assay: Antiviral activities in a cell culture HIV-1 infectivity inhibition assay using HeLa cells; format: functional; settings: Homo sapiens
[5] = Half life in dog (dosed as a mixture of five compounds at 0.5 mpk each via iv only); format: ADME, organism-based, Canis lupus familiaris; settings: in vivo
How it was run: (§1)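 Dogs received a five-compound cassette by iv only, 0.5 mpk of each compound.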

[6] = Plasma clearance in dog (dosed as a mixture of five compounds at 0.5 mpk each via iv only); format: ADME, organism-based, Canis lupus familiaris; settings: read-out: Clp; how it was run: as §1
HeLa [7] = assay: Inhibition of HIV-1 infectivity using BAL-1 strain against HeLa cell line was determined; format: functional; settings: Homo sapiens
D(3) dopamine receptor [8] = molecular target: T1, D(3) dopamine receptor (Homo sapiens, UniProt P35462); assay: (§2) Inhibitory activity against human dopamine receptor D3 at 10 uM
in vivo [9] = settings: rat, plasma
[10] = In vitro antiviral activity using peripheral blood mononuclear cell (PBMC) HIV-1 spread assay; format: functional; settings: Homo sapiens
in vivo [11] = settings: rat
Canis familiaris [12] = assay: […] AUCN in dog ( (dosed as a mixture of five compounds at 0.5 mpk each via iv only); format: ADME, organism-based, Canis lupus familiaris; settings: in vivo
[13] = In vitro antiviral activity using peripheral blood mononuclear cell (PBMC) HIV-1 spread assay in presence of 50% normal human serum; format: functional
[14] = (§3) Inhibitory activity against rat Na+ channel site 2 at 10 uM
[15] = molecular target: T2, Sodium-dependent dopamine transporter (Homo sapiens, UniProt Q01959); assay: (§4) Inhibitory activity against human dopamine transporter at 10 uM
[16] = molecular target: Sodium-dependent noradrenaline transporter (Homo sapiens) (UniProt P23975); assay: Inhibitory activity against human adrenergic norepinephrine transporter at 10 uM
[17] = molecular target: L-type calcium channel, benzothiazepine site (Rattus norvegicus, UniProt P22002+P27732+Q02485); assay: Inhibition of binding to rat L-type Calcium channel benzothiazepine site at 10 uM; format: functional
in vivo [18] = settings: rat; remark: listed apart in the source
D(3) dopamine receptor [19] = molecular target: T1, D(3) dopamine receptor; assay: as §2; remark: listed apart in the source
[20] = molecular target: T2, Sodium-dependent dopamine transporter; assay: as §4; remark: listed apart in the source
[21] = molecular target: Voltage-gated inwardly rectifying potassium channel KCNH2 (Homo sapiens, UniProt Q12809); assay: Binding affinity against hERG Voltage-gated potassium channel subunit Kv11.1
in vivo [22] = settings: dog, plasma, iv, 0.5 mg/kg
in vivo [23] = settings: dog
Canis familiaris [24] = assay: Oral AUCN in dog (dosed at 0.5 mpk iv ); settings: in vivo, 0.5 mg/kg
Rattus norvegicus = species on record: Rattus norvegicus; assay: as §3

Sequence of Sodium-dependent noradrenaline transporter (Homo sapiens) (P23975 whole entry): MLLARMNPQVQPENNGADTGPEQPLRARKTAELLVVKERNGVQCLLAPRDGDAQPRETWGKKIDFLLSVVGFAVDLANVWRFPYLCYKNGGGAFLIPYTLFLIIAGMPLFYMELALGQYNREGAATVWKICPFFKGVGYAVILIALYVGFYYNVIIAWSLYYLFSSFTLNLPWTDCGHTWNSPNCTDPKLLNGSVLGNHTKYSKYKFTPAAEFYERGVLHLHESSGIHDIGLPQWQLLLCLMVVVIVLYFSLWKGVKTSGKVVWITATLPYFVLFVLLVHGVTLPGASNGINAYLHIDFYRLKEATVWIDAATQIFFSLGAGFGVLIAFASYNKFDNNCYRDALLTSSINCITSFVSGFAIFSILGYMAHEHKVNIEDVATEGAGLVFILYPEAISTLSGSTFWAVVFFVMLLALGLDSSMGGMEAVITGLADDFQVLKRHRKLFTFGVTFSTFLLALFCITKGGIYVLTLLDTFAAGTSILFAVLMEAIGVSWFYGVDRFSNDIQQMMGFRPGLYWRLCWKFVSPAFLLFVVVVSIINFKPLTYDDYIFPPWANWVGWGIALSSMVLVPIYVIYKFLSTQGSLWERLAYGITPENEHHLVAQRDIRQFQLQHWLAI
T2 sequence (Q01959 whole entry): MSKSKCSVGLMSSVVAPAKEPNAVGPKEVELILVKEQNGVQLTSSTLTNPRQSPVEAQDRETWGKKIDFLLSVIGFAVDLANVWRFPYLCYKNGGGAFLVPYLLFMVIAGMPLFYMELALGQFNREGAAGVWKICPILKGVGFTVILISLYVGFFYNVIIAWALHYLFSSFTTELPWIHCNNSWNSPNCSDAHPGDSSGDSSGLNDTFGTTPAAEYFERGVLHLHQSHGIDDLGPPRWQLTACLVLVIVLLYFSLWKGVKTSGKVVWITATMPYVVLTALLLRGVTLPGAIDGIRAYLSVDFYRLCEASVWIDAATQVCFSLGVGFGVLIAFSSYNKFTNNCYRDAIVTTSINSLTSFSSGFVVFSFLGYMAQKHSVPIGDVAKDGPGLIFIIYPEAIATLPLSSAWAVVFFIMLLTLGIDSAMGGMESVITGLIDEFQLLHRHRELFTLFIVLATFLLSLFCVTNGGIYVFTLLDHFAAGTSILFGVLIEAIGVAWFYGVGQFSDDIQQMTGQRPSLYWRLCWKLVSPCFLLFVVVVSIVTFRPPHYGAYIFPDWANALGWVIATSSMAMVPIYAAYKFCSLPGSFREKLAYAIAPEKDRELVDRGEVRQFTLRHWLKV
T1 sequence (P35462 whole entry): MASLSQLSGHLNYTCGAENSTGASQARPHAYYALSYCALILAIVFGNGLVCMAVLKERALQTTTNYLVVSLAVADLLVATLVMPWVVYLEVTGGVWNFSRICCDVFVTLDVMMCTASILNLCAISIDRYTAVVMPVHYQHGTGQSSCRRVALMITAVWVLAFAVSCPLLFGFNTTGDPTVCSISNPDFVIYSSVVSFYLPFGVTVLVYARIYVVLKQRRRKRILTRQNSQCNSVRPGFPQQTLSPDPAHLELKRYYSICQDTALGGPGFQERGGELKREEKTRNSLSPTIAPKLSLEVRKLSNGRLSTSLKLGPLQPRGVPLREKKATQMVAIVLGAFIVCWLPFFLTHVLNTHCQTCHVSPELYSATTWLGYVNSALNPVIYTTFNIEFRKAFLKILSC
Sequence of C-C chemokine receptor type 5 (P51681 whole entry): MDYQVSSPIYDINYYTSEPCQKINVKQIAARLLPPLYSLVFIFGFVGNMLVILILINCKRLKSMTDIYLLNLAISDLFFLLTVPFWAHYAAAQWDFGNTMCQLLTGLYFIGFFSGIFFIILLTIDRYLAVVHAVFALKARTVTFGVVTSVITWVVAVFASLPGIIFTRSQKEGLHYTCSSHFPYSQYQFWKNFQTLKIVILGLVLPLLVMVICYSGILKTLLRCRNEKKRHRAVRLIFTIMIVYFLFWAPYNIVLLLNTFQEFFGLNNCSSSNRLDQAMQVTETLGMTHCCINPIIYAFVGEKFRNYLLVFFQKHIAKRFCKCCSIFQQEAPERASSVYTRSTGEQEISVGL
Sequence of Voltage-gated inwardly rectifying potassium channel KCNH2 (Q12809 whole entry): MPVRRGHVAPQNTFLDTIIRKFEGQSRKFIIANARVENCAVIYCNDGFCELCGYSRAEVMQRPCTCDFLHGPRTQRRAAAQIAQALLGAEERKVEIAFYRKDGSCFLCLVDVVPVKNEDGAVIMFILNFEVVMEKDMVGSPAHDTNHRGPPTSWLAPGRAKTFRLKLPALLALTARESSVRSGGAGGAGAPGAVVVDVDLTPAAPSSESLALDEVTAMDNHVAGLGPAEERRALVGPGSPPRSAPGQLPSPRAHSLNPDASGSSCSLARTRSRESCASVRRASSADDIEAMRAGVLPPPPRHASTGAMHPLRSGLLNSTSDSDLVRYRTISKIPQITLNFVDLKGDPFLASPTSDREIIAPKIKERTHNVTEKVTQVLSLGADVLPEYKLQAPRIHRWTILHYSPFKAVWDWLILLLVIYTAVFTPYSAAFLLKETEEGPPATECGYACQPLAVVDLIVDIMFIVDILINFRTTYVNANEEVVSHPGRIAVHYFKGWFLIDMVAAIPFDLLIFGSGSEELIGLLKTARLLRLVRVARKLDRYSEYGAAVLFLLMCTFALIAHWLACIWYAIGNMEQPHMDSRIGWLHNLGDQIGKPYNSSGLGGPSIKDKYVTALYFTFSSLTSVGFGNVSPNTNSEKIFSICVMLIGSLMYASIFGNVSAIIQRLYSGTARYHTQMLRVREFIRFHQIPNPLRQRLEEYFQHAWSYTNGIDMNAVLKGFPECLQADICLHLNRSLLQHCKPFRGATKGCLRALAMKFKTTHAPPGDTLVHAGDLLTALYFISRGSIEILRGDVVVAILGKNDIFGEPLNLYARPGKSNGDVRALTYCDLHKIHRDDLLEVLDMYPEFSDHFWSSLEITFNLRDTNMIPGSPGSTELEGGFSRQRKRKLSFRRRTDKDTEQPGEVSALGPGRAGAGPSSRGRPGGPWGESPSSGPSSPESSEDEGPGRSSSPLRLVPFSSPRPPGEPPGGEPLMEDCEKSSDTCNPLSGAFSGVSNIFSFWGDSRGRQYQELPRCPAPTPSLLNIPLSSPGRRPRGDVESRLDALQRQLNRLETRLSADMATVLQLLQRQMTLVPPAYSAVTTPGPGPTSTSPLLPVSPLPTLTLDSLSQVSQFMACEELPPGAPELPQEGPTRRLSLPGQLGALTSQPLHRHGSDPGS

## CCn1nc(Cc2ccc(C(F)(F)F)cc2)cc1C1CCN(C[C@H]2CN([C@@H](C(=O)O)C(C)(C)C)C[C@@H]2c2cccc(F)c2)CC1
HeLa [1]
  IC90: 33 nM
[2]
  IC50: 0.3 nM
Canis familiaris [3]
  AUC N: 4.9 uM hr dose-1
HeLa [4]
  IC90: 0.4 nM
[5]
  half-life: 2.8 h
[6]
  clearance: 5.5 mL/min/kg

## CCn1nc(Cc2ccccc2)cc1C1CCN(C[C@H]2CN([C@@H](C(=O)O)C3CCCCC3)C[C@@H]2c2ccccc2)CC1
HeLa [7]
  IC90: 0.4 nM

## CC[C@H](C)[C@H](C(=O)O)N1C[C@H](CN2CCC(c3cc(Cc4ccc(OC(F)(F)F)cc4)nn3CC)CC2)[C@@H](c2cccc(F)c2)C1
D(3) dopamine receptor [8]
  IC50: 2700 nM
In vivo [9]
  clearance: 8.8 mL/min/kg
HeLa [1]
  IC90: 33 nM
[10]
  IC95: 2.5 nM
In vivo [11]
  bioavailability: 41%
[2]
  IC50: 1.1 nM
Canis familiaris [12]
  AUC N: 6.8 uM hr dose-1
[13]
  IC95: 20 nM
HeLa [4]
  IC90: 0.4 nM
[5]
  half-life: 3.1 h
[14]
  IC50: 1200 nM
[15]
  IC50: 3600 nM
[16]
  inhibition: 42%
[17]
  inhibition at 10 µM: 46%
In vivo [18]
  half-life: 2.3 h
[6]
  clearance: 3.8 mL/min/kg

## CCn1nc(Cc2ccc(OC)c(OC)c2)cc1C1CCN(C[C@H]2CN([C@@H](C(=O)O)C(C)(C)C)C[C@@H]2c2cccc(F)c2)CC1
In vivo [9]
  clearance: 2.1 mL/min/kg
HeLa [1]
  IC90: 11 nM
D(3) dopamine receptor [19]
  inhibition: 44%
[10]
  IC95: 1.6 nM
In vivo [11]
  bioavailability: 33%
[2]
  IC50: 1.2 nM
[20]
  inhibition: 9%
Canis familiaris [12]
  AUC N: 1.9 uM hr dose-1
[13]
  IC95: 31 nM
HeLa [4]
  IC90: < 0.14 nM
[5]
  half-life: 2.1 h
[14]
  IC50: 3200 nM
[16]
  inhibition: 3%
[17]
  inhibition at 10 µM: -8%
In vivo [18]
  half-life: 1.1 h
[6]
  clearance: 14 mL/min/kg

## CCn1nc(Cc2ccc(-c3ccccc3)cc2)cc1C1CCN(C[C@H]2CN([C@@H](C(=O)O)C3CCCCC3)C[C@@H]2c2cccc(F)c2)CC1
In vivo [9]
  clearance: 5.3 mL/min/kg
HeLa [1]
  IC90: 11 nM
In vivo [11]
  bioavailability: 18%
[2]
  IC50: 0.3 nM
[21]
  Ki: 400 nM
HeLa [4]
  IC90: 0.4 nM
In vivo [18]
  half-life: 1.3 h

## CC[C@H](C)[C@H](C(=O)O)N1C[C@H](CN2CCC(c3cc(Cc4ccccc4)nn3CC)CC2)[C@@H](c2cccc(F)c2)C1
HeLa [1]
  IC90: 100 nM
In vivo [11]
  bioavailability: 13%
[21]
  Ki: 30000 nM
In vivo [18]
  half-life: 0.54 h

## CCn1nc(Cc2ccccc2)cc1C1CCN(C[C@H]2CN([C@@H](C(=O)O)C(C)(C)C)C[C@@H]2c2cccc(F)c2)CC1
HeLa [1]
  IC90: 100 nM
Canis familiaris [3]
  AUC N: 1.2 uM hr dose-1
[5]
  half-life: 0.75 h
In vivo [22]
  clearance: 13 mL/min/kg
In vivo [23]
  half-life: 0.64 h
Canis familiaris [24]
  AUC N: 2.3 µM hr dose-1
[6]
  clearance: 25 mL/min/kg

## CCn1nc(Cc2ccc(C#N)cc2)cc1C1CCN(C[C@H]2CN([C@@H](C(=O)O)C(C)(C)C)C[C@@H]2c2cccc(F)c2)CC1
D(3) dopamine receptor [8]
  IC50: 4000 nM
HeLa [1]
  IC90: 3.7 nM
[2]
  IC50: 1.3 nM
[20]
  inhibition: 17%
Rattus norvegicus
  inhibition: 44%
HeLa [4]
  IC90: < 0.14 nM
[16]
  inhibition: 23%
[17]
  inhibition at 10 µM: 1%
